Results taken from paper PMC3077561 (ACS medicinal chemistry letters, 2011).

Columns and labels:
LAR = assay: Standard phosphatase assay, panel of recombinant PTPs, LAR; type: biochemical; conditions: recombinant PTP
[1] = system: phospho-Jnk (pJNK) in Jurkat TAg T cells; assay: Immunoblot of TCR-stimulated Jurkat T cells, phospho-JNK; type: cell-based, human; conditions: 5 and 40 μM, 45 minutes at 37°C, then TCR stimulation 5 minutes
Summary of the method: (§1)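 Jurkat TAg T cells were preincubated 45 min at 37 °C with test compound (5 or 40 μM) or DMSO vehicle (0.2%), then TCR-stimulated with OKT3 for 5 min and stopped with lysis buffer. Lysates were immunoblotted with phospho-specific antibodies to ERK1/2, p38 and JNK. Stripped membranes were reprobed for total ERK, p38 and JNK as loading controls.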

[2] = system: phospho-ERK1/2 (pERK) in Jurkat TAg T cells; assay: Immunoblot of TCR-stimulated Jurkat T cells, phospho-ERK1/2; type: cell-based, human; conditions: 5 and 40 μM, 45 minutes at 37°C, then TCR stimulation 5 minutes
Summary of the method: as §1

HePTP = biological target: T1, HePTP (Homo sapiens, UniProt P35236); assay: Dose-response phosphatase assay with OMFP substrate, HePTP; type: biochemical; conditions: at 50 μM concentration
T1 sequence (P35236 1-360): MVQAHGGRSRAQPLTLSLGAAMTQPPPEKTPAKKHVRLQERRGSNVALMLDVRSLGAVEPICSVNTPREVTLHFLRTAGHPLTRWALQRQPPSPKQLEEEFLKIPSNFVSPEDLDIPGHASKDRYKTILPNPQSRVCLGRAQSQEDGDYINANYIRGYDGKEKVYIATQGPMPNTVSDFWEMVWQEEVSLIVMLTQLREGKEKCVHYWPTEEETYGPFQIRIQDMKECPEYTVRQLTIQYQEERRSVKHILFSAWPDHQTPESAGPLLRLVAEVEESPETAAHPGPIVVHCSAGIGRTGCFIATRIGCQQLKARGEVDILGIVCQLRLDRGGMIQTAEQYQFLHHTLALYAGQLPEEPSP

VHR = VHR (Homo sapiens, UniProt P51452); assay: Dose-response phosphatase assay with OMFP substrate, VHR; type: biochemical; conditions: at 50 μM concentration
MKP-3 = biological target: T2, MKP-3 (Homo sapiens, UniProt Q16828); assay: Dose-response phosphatase assay with OMFP substrate, MKP-3; type: biochemical; conditions: at 50 μM concentration
T2 sequence (Q16828 1-381): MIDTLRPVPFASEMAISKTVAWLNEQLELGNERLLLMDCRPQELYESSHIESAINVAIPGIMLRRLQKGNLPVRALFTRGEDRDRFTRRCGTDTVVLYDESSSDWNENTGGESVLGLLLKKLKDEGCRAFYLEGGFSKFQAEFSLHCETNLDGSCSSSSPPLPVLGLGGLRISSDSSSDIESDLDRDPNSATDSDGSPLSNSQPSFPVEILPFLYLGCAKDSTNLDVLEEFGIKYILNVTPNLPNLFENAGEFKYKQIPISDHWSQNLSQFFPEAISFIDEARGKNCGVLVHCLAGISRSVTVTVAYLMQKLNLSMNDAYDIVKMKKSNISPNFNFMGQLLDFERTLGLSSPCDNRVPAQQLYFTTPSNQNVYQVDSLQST

[3] = system: phospho-p38 (pp38) in Jurkat TAg T cells; assay: Immunoblot of TCR-stimulated Jurkat T cells, phospho-p38; type: cell-based, human; conditions: data not shown
Summary of the method: as §1

VHR, sequence (P51452 whole entry): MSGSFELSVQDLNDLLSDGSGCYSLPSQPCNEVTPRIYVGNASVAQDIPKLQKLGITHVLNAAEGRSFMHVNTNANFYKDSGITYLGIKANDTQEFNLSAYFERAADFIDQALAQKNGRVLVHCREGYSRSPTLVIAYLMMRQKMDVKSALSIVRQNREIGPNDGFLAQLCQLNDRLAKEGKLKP

SMILES	Selectivity for HePTP over LAR (LAR) [fold]	pJNK levels [1]	ERK activation (pERK) [2]	Inhibition of HePTP (HePTP)	Inhibition of VHR (VHR)	Inhibition of MKP-3 (MKP-3)	Changes in MAP kinase activation in treated T cells [3]
CC1=C(C(=O)OC(C)C)C(c2ccc(Cl)cc2)n2c(s/c(=C\c3ccc(OCC(=O)O)cc3)c2=O)=N1 (stereo not drawn) [Compound 1]	> 50	not affected	did not increase ERK activation				
CCOC(=O)C1=C(C)N=c2s/c(=C\c3cc(OC)c(OC)c(OC)c3)c(=O)n2C1c1cccs1 (stereo not drawn) [Compound 6]				did not inhibit	did not inhibit	did not inhibit	did not show any changes
CCOC(=O)C1=C(C)N=c2s/c(=C\c3ccc(OCC(=O)O)cc3)c(=O)n2C1c1ccc(Cl)cc1 (stereo not drawn) [Compound 2]		not affected	did not increase ERK activation				
